Data from ChEMBL document CHEMBL1156692, “Synthesis of novel 7-benzylamino-2H-1,4-benzoxazin-3(4H)-ones as anticonvulsant agents” (Eur J Med Chem, 2008).

Columns and labels:
[1] = Neurotoxicity in ip dosed C57B/6 mouse after 30 mins by rotarod test; assay type: toxicity, organism-based; settings: in vivo
Method in brief: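 Minimal neurotoxicity in mice was scored on the rotarod, 30 min after i.p. administration. TD50 was reported in mg/kg with a range in parentheses.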

[2] = system: Mus musculus; assay: Anticonvulsant activity in ip dosed C57B/6 mouse assessed as inhibition of maximal electroshock-induced seizures; assay type: functional; settings: C57B/6, ip
[3] = organism: Mus musculus; assay: Protective index, ratio of TD50 for C57B/6 mouse by rotarod test to ED50 for C57BL/6 mouse by MES test; assay type: functional
[4] = system: Mus musculus; assay: Anticonvulsant activity in C57B/6 mouse assessed as inhibition of pentylenetetrazole-induced clonic seizures at 50 mg/kg, ip after 0.5 hrs relative to control; assay type: functional; parameters: scale not given: the % may be the effect or the level left; settings: dose 100 mg/kg; route intraperitoneal; in the assay text read “100 mg/kg” for “50 mg/kg”
Method in brief: (§1)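 Seizures in mice were induced by pentylenetetrazole 85 mg/kg in saline, s.c., 30 min after i.p. test agent. Animals were caged singly and watched for 30 min. Clonic and tonic seizures and deaths were counted.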

[5] = system: Mus musculus; assay: Anticonvulsant activity in C57B/6 mouse assessed as inhibition of pentylenetetrazole-induced tonic seizures at 50 mg/kg, ip after 0.5 hrs relative to control; assay type: functional; parameters: scale not given: the % may be the effect or the level left; settings: route intraperitoneal; method in brief: as §1
[6] = system: Mus musculus; assay: Anticonvulsant activity in C57B/6 mouse assessed as inhibition of isoniazid-induced clonic seizures at 50 mg/kg, ip after 0.5 hrs relative to control; assay type: functional; parameters: scale not given: the % may be the effect or the level left; settings: route intraperitoneal
Method in brief: (§2)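 Isoniazid-induced seizure model in mice. Isoniazid 250 mg/kg was given 30 min after i.p. test agent. Clonic seizures, tonic seizures and lethality were counted. Treated groups were compared with the control group.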

[7] = system: Mus musculus; assay: Anticonvulsant activity in C57B/6 mouse assessed as inhibition of isoniazid-induced tonic seizures at 50 mg/kg, ip after 0.5 hrs relative to control; assay type: functional; parameters: scale not given: the % may be the effect or the level left; settings: route intraperitoneal; method in brief: as §2
[8] = system: Mus musculus; assay: Toxicity in isoniazid-induced seizure C57B/6 mouse model assessed as lethality at 50 mg/kg, ip after 0.5 hrs relative to control; assay type: organism-based; parameters: dose 50 mg/kg, route intraperitoneal; settings: in vivo
Method in brief: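 Mice received the test agent i.p., then isoniazid 250 mg/kg 30 min later. Clonic seizures, tonic seizures and lethality were recorded, and treated groups were compared with a control group.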

[9] = system: Mus musculus; assay: Anticonvulsant activity in C57B/6 mouse assessed as inhibition of strychnine-induced clonic seizures at 50 mg/kg, ip after 0.5 hrs relative to control; assay type: functional; parameters: scale not given: the % may be the effect or the level left; settings: route intraperitoneal
Method in brief: (§3)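 Strychnine chlorhydrate in saline (1.2 mg/kg) was injected s.c. into mice 30 min after i.p. test agent. Animals were caged singly and observed for 30 min. Seizure onset time, clonic and tonic seizure counts and lethality were recorded. Controls received vehicle only.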

[10] = system: Mus musculus; assay: Anticonvulsant activity in C57B/6 mouse assessed as inhibition of strychnine-induced tonic seizures at 50 mg/kg, ip after 0.5 hrs relative to control; assay type: functional; parameters: scale not given: the % may be the effect or the level left; settings: route intraperitoneal; method in brief: as §3
[11] = system: Mus musculus; assay: Toxicity in strychnine-induced seizure C57B/6 mouse model assessed as lethality at 50 mg/kg, ip after 0.5 hrs relative to control; assay type: organism-based; parameters: dose 50 mg/kg, route intraperitoneal; settings: in vivo
Method in brief: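 Test agent given i.p.; controls received vehicle only. After 30 min, strychnine chlorhydrate 1.2 mg/kg in saline was injected s.c. Mice were caged individually and observed 30 min, recording seizure onset time, clonic and tonic seizure numbers and lethality.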

SMILES: O=C1COc2cc(NCc3ccccc3Cl)ccc2N1
- TD50 at 0.5 h [1]: > 300 mg/kg

SMILES: O=C1COc2ccccc2N1
- ED50 [2]: 300 mg/kg
- TD50 at 0.5 h [1]: > 300 mg/kg

SMILES: O=C1COc2cc(NCc3cccc(F)c3)ccc2N1
- TD50 at 0.5 h [1]: 228 mg/kg

SMILES: O=C1COc2cc(NCc3ccccc3)ccc2N1
- TD50 at 0.5 h [1]: 182 mg/kg

SMILES: O=C1COc2cc(NCc3ccc(F)cc3)ccc2N1
- TD50 at 0.5 h [1]: 228 mg/kg

SMILES: O=C1COc2cc(NCc3ccc(Br)cc3)ccc2N1
- TD50 at 0.5 h [1]: > 300 mg/kg

SMILES: Cc1ccc(CNc2ccc3c(c2)OCC(=O)N3)cc1
- TD50 at 0.5 h [1]: > 300 mg/kg

SMILES: O=C1COc2cc(NCc3ccccc3F)ccc2N1
- TD50 at 0.5 h [1]: 183 mg/kg

SMILES: O=C1COc2cc(NCc3ccc(Cl)cc3)ccc2N1
- TD50 at 0.5 h [1]: > 300 mg/kg

SMILES: CN(Cc1ccc(F)cc1)c1ccc2c(c1)OCC(=O)N2C
- TD50 at 0.5 h [1]: > 300 mg/kg

SMILES: O=C1COc2cc(NCc3ccc4c(c3)OCO4)ccc2N1
- ED50 [2]: 63.4 mg/kg
- TD50 at 0.5 h [1]: > 300 mg/kg
- Ratio [3]: >4.7

SMILES: CCOc1ccc(CNc2ccc3c(c2)OCC(=O)N3)cc1
- TD50 at 0.5 h [1]: > 300 mg/kg

SMILES: NC(=O)N1c2ccccc2C=Cc2ccccc21 [CARBAMAZEPINE]
- ED50 [2]: 9.2 mg/kg
- TD50 at 0.5 h [1]: 74.4 mg/kg
- Activity [4]: 100%
- Activity [5]: 20%
- Activity [6]: 10%
- Activity [7]: 10%
- Activity [8]: 0%
- Activity [9]: 40%
- Activity [10]: 30%
- Activity [11]: 0%
